Compounds with a hit are over-represented: about 1.4% of the library has one in this group of screens.
MsrA inh: bovine MsrA inhibition | purified bovine MsrA, absorbance read-out | 360,000 tested, 0.75% active | AID 651718 | inhibition, % at 15.5 µM; in the data active = inhibition above about 4.5%;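 also: 0% = vehicle wells with enzyme and 100% = reference inhibitor wells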
MsrA act: activates bovine MsrA enzyme; purified bovine MsrA, absorbance read-out; activation, % at 10.6 µM; 360,000 tested, 0.3% active; AID 602163; in the data active = activation above about 7.5%;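 also: 0% = vehicle and 100% = reference activator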
ASAP1 GAP inh: inhibitors of human ASAP1 ArfGAP activity. ASAP1-stimulated ARF1 GTP hydrolysis, GDP FP detection. inhibition, % at 16.5 µM. 360,000 tested, 0.19% active. AID 624377; in the data active = inhibition above about 25%;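 also: 0% = vehicle with enzyme and substrate and 100% = no enzyme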
Target sequence (Q9ULH1 325-724 limits assumed): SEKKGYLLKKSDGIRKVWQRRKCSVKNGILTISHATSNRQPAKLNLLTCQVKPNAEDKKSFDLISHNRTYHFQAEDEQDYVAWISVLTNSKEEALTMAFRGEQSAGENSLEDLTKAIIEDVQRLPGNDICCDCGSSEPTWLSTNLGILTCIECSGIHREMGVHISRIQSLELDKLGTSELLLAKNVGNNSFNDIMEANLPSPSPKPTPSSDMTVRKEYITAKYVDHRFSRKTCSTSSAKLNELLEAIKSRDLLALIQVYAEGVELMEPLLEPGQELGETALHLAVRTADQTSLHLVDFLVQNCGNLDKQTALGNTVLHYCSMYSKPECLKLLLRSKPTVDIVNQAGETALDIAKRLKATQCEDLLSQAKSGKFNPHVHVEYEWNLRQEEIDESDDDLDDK
ARFGAP1 inhibitor: inhibits rat ARF GTPase activating protein 1; Q62848; AID 651572; 360,000 tested, 0.26% active; inhibition, % at 16.5 µM; Arfgap1-stimulated ARF1 GTP hydrolysis, GDP FP detection;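 active = inhibition above a per-plate limit, mean inhibition of low control wells plus 3 SD, cut at about 25% in these data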;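 also: 0% = DMSO wells with enzyme and 100% = wells lacking Arfgap1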
Target sequence (Q62848 1-136 limits assumed): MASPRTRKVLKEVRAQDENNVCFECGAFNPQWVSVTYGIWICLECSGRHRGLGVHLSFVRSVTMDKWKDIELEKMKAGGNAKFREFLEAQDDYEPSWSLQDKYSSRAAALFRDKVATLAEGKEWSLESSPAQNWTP
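System: truncated rat Arfgap1 GAP domain / Medium: HEPES-based buffer, pH 7.5 / Also added: N-terminally truncated human ARF1-GTP substrate / Incubation: enzyme reaction 120 min at 25 °C after 20 min preincubation / Measured by: FP of antibody-bound GDP Alexa 633 tracer, ex 620/em 688 nm / Replicates: singlicate, each compound tested once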
MsrA activ conf: bovine methionine sulfoxide reductase A activation confirmed. AID 602270. shares compounds with MsrA act. activation, % at 10.6 µM. 1,000 tested, 12% active. purified bovine MsrA, absorbance read-out; in the data active = activation above about 4%;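 also: enzyme coupled to thioredoxin and thioredoxin reductase with NADPH; 0% = vehicle wells and 100% = reference activator wells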
Starred values were filed as active, the others as inactive.

`CC(C)(C)NC(=O)C(c1ccc(F)cc1)N(C(=O)CCC(=O)Nc1ccccn1)C1CCCC1` (configuration not stated) gave MsrA inh 1, MsrA act -1, ASAP1 GAP inh 3 and ARFGAP1 inhibitor 7.
For CNC(=O)C1Cc2c(-c3ccccc3Oc3ccccc3)ccnc2O1 (configuration not stated) the results were MsrA inh 1, MsrA act -1, ASAP1 GAP inh -7 and ARFGAP1 inhibitor -18.
For O=C(CC(c1ccccc1)c1cc(Cl)ccc1O)N1CCOCC1 (configuration not stated) the results were MsrA inh 0, MsrA act 9.8*, ASAP1 GAP inh -1, ARFGAP1 inhibitor -7 and MsrA activ conf 0.
`COc1ccccc1OCC(=O)N/N=C/C=C/c1ccc([N+](=O)[O-])o1` gave MsrA inh 1, MsrA act 10*, ASAP1 GAP inh -3, ARFGAP1 inhibitor -10 and MsrA activ conf 2.
For O=C(O)C1=NOC(CNC(=O)c2ccccc2Cl)C1 (configuration not stated) the results were MsrA inh -1, MsrA act 11*, ASAP1 GAP inh 5, ARFGAP1 inhibitor 0 and MsrA activ conf 3.
Screening COc1ccc(-c2nn(-c3ccccc3)cc2/C=N/O)cc1 returned MsrA inh -1, MsrA act -1, ASAP1 GAP inh 13 and ARFGAP1 inhibitor 23.
Nn1cnnc1N/N=C/c1ccc(Cl)c([N+](=O)[O-])c1 was read as MsrA inh 1, MsrA act 18*, ASAP1 GAP inh 6, ARFGAP1 inhibitor 4 and MsrA activ conf 1.
For O=C(NCc1ccccc1)/C(=C/c1ccccc1)NC(=O)c1ccco1 the results were MsrA inh -1, MsrA act -6, ASAP1 GAP inh -3 and ARFGAP1 inhibitor 8.
`CC[C@H]1C(=O)[C@@H](Cc2ccccc2)[C@@H]2CCN3C(=O)CCC[C@H]1[C@H]23` gave MsrA inh 1, MsrA act 17*, ASAP1 GAP inh 4, ARFGAP1 inhibitor 3 and MsrA activ conf -1.
Screening Cc1cc(Cl)ccc1OCc1n[nH]c(=S)n1C1CCCCC1 returned MsrA inh 0, MsrA act 8.6*, ASAP1 GAP inh 12, ARFGAP1 inhibitor 0 and MsrA activ conf 0.
For COc1ccc(-c2[nH]ncc2CN2CCCC(C(=O)c3cccc(OC)c3)C2)cc1 (configuration not stated) the results were MsrA inh 1, MsrA act -4, ASAP1 GAP inh -8 and ARFGAP1 inhibitor -5.
CNc1cncc(-c2ccc(OC)cc2)n1 was read as MsrA inh 2, MsrA act -6, ASAP1 GAP inh -4 and ARFGAP1 inhibitor 3.
Screening Cc1cccc(C)c1NC(=O)c1nc(S(=O)(=O)Cc2ccccc2)ncc1Cl returned MsrA inh 1, MsrA act -4, ASAP1 GAP inh 16 and ARFGAP1 inhibitor 1.
O=C(c1ccco1)N1CCN(S(=O)(=O)c2cccc(Cl)c2)CC1 was read as MsrA inh -1, MsrA act -11, ASAP1 GAP inh -2 and ARFGAP1 inhibitor -8.
For Cc1nc2ccccn2c1-c1ccnc(=S)[nH]1 the results were MsrA inh 3, MsrA act 8.8*, ASAP1 GAP inh -15, ARFGAP1 inhibitor 3 and MsrA activ conf 0.
CCO/C=C1/C(=O)N(Cc2ccccc2)C(=O)c2ccccc21 was read as MsrA inh 1, MsrA act -5, ASAP1 GAP inh 31* and ARFGAP1 inhibitor 18.
For COc1ccc(CNC(=O)COC(=O)c2ccc(S(=O)(=O)NCc3ccco3)cc2)cc1 the results were MsrA inh 2, MsrA act -1, ASAP1 GAP inh -14 and ARFGAP1 inhibitor 9.
For C=CCN(c1cccc(C(F)(F)F)c1)S(=O)(=O)c1cccc(C(=O)OCC(=O)Nc2ccccc2)c1 the results were MsrA inh 2, MsrA act 8.3*, ASAP1 GAP inh 13, ARFGAP1 inhibitor -1 and MsrA activ conf -1.
O=C(/C=C/c1ccccc1)C1=C(O)C(=O)N(CCO)C1c1cccc([N+](=O)[O-])c1 (configuration not stated) was read as MsrA inh 2, MsrA act 9.9*, ASAP1 GAP inh -2, ARFGAP1 inhibitor -15 and MsrA activ conf -1.
`Cc1ccc(-n2c([C@@H]3C[C@H]3c3ccccc3)n[nH]c2=S)cc1` gave MsrA inh 0, MsrA act 8.9*, ASAP1 GAP inh 11, ARFGAP1 inhibitor 5 and MsrA activ conf -3.
Cc1ccc(C(=O)CC(C(=O)O)n2cnc([N+](=O)[O-])n2)cc1 (configuration not stated) was read as MsrA inh -1, MsrA act 9.4*, ASAP1 GAP inh -2, ARFGAP1 inhibitor -4 and MsrA activ conf -2.
N#CCCn1cc(/C=N/O)c(-c2ccccc2)n1 was read as MsrA inh 1, MsrA act -11, ASAP1 GAP inh 1 and ARFGAP1 inhibitor 1.
For O=C(Nc1ccc(CN2CCOCC2)cc1)c1ccc(Br)o1 the results were MsrA inh 1, MsrA act -10, ASAP1 GAP inh 7 and ARFGAP1 inhibitor 4.
For Cc1ccc(-n2c(SCC(=O)O)nc3c(sc(=S)n3-c3ccc(C)c(C)c3)c2=O)cc1 the results were MsrA inh 3, MsrA act -3, ASAP1 GAP inh 7 and ARFGAP1 inhibitor -11.
For COC(=O)c1cccc(-n2sc3ccccc3c2=O)c1 the results were MsrA inh 1, MsrA act 11*, ASAP1 GAP inh 4 and ARFGAP1 inhibitor -7.
For Nc1nc2ccccc2n1/N=C/c1ccc([N+](=O)[O-])s1 the results were MsrA inh 3, MsrA act 8.0*, ASAP1 GAP inh -3, ARFGAP1 inhibitor 0 and MsrA activ conf 7.8*.
Screening Cc1cc(C)n(CCc2nc(-c3ccc(C(C)(C)C)cc3)cs2)n1 returned MsrA inh 0, MsrA act 9.3*, ASAP1 GAP inh 3, ARFGAP1 inhibitor 2 and MsrA activ conf -4.
Cc1ccc(/C=N/NC(=O)c2c[nH]c3ccccc23)s1 was read as MsrA inh 4, MsrA act -10, ASAP1 GAP inh 8 and ARFGAP1 inhibitor 10.
Screening COC(=O)C1=C(C)N(Cc2ccccc2C(F)(F)F)C(=NCc2ccccc2C(F)(F)F)NC1c1ccc(C(F)(F)F)cc1 (configuration not stated) returned MsrA inh -2, ASAP1 GAP inh -4 and ARFGAP1 inhibitor -3.
`COc1ccc(S(=O)(=O)NCc2ccc(C(=O)O)cc2)cc1` gave MsrA inh 1, MsrA act 7.9*, ASAP1 GAP inh 2, ARFGAP1 inhibitor -2 and MsrA activ conf -2.
O=C(NC1CC1)c1sc2ccccc2c1Cl was read as MsrA inh 0, MsrA act 0, ASAP1 GAP inh 12 and ARFGAP1 inhibitor 14.
